Results from ChEMBL document CHEMBL1122850, “Synthesis of 6-anilino-2-thiouracils and their inhibition of human placenta iodothyronine deiodinase” (J Med Chem, 1985).

Assays:
[1] = target: T1, Thyroxine 5-deiodinase (Homo sapiens) (UniProt P55073); experiment: Inhibition of Human Placenta Inner-Ring Iodothyronine 5-deiodinase at the compound concentration of 5 mM
T1 sequence (whole entry): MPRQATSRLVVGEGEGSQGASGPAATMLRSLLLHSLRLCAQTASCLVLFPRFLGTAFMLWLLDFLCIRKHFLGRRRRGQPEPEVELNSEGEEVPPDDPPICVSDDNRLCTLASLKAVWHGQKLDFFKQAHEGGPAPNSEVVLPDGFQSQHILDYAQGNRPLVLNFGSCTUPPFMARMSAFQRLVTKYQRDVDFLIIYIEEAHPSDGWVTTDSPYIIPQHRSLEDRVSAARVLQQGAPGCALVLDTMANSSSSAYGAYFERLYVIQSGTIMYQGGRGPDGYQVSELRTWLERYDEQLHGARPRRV
Procedure, shortened: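 Human placenta microsomal fraction (225 μg/tube) incubated 60 min at 37 °C with 290 pmol T4 in 0.1 M potassium phosphate–0.01 M EDTA, pH 7.4, with 0.25 mM DTT. Inhibitors at 5 mM, diluted from 30 mM stocks in 0.04 M NaOH. rT3 formed measured by radioimmunoassay. Inhibition relative to uninhibited control, quadruplicate incubations.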

[2] = target: T1, Thyroxine 5-deiodinase (Homo sapiens); experiment: Inhibition of Human placenta inner-ring Iodothyronine 5-deiodinase activity measured as rT3 production in presence of DTT concentrations of 0.2 mM
Procedure, shortened: (§1)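 Placenta microsomes (225 μg/tube) incubated with 290 pmol T4 in 0.1 M potassium phosphate–0.01 M EDTA (pH 7.4), 60 min, 37 °C. DTT varied over 0.2–100 mM in place of 0.25 mM. Inhibitor present at 5 mM. rT3 production (pmol/tube) measured by radioimmunoassay and compared with control tubes without inhibitor. Quadruplicate incubations.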

[3] = target: T1, Thyroxine 5-deiodinase (Homo sapiens); experiment: Inhibition of Human placenta inner-ring Iodothyronine 5-deiodinase activity measured as rT3 production in presence of DTT concentrations of 1.56 mM; procedure, shortened: as §1
[4] = target: T1, Thyroxine 5-deiodinase (Homo sapiens); experiment: Inhibition of Human placenta inner-ring Iodothyronine 5-deiodinase activity measured as rT3 production in presence of DTT concentrations of 100 mM; procedure, shortened: as §1
[5] = target: T1, Thyroxine 5-deiodinase (Homo sapiens); experiment: Inhibition of Human placenta inner-ring Iodothyronine 5-deiodinase activity measured as rT3 production in presence of DTT concentrations of 12.5 mM; procedure, shortened: as §1

| SMILES | inhibition [1] [%] | rT3 Production [2] [pmol/tube] | rT3 Production [3] [pmol/tube] | rT3 Production [4] [pmol/tube] | rT3 Production [5] [pmol/tube] |
| --- | --- | --- | --- | --- | --- |
| CCCCc1ccc(Nc2cc(=O)n(C)c(=S)[nH]2)cc1 | 20 |  |  |  |  |
| Cn1c(=S)[nH]c(N)c(Cc2ccccc2)c1=O | 79 |  |  |  |  |
| Nc1cc(O)nc(S)n1 | 16 |  |  |  |  |
| CCCCc1ccc(Nc2cc(O)nc(S)n2)cc1 | 96 | 0.2 | 0.8 | 4.1 | 2.5 |
| CCCc1cc(=O)[nH]c(=S)[nH]1 | 29 | 2.6 | 13.3 | 104 | 43.3 |
| CCc1ccc(Nc2cc(O)nc(S)n2)cc1 | 85 |  |  |  |  |
| CCc1ccc(Nc2cc(=O)[nH]c(=S)n2C)cc1 | 2 |  |  |  |  |
| Oc1cc(Nc2ccccc2)nc(S)n1 | 31 |  |  |  |  |
| CCc1ccc(Nc2cc(=O)n(C)c(=S)[nH]2)cc1 | 0 |  |  |  |  |
